Compound activity (PubChem)
In the library only some 1.4% were active in any assay of this set; here they are far more common.
APOBEC3G inh – APOBEC3G (human) deaminase inhibition; Q9HC16; 0.28% of 330,000 active; recombinant A3G, ssDNA deamination FAM/TAMRA fluorescence; AID 493012; inhibition, % at 20 µM;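 active = inhibition of at least 40% at 20 µM, with no more than 30% in the related APOBEC3A deaminase screen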;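 note: plate controls were DMSO wells with A3G for no effect and wells lacking A3G enzyme for full effect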
Target sequence (Q9HC16 whole entry, looked up): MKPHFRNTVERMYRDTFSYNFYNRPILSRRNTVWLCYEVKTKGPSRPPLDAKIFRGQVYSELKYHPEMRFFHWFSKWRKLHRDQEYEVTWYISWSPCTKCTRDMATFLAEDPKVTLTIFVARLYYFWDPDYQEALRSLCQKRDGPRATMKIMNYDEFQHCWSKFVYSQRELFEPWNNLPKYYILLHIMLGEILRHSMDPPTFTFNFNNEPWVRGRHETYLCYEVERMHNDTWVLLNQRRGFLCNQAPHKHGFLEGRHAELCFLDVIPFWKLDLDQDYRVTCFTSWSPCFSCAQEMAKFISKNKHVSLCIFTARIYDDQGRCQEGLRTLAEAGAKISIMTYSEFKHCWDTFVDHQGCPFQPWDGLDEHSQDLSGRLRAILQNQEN
CCR6 antagonist – antagonists of human CCR6 receptor; CHO-K1 CCR6 PathHunter beta-arrestin, luminescence, CCL20-stimulated; P51684; AID 493098; 0.49% of 340,000 active; inhibition, % at 20 µM;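 active = compounds whose inhibition of the agonist-driven luminescence signal at 20 µM reaches about 50%, limit read from the data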;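 note: cells stimulated with CCL20 at 14 nM final; plate controls were DMSO with CCL20 for no effect and DMSO without agonist for full effect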
APJ antagonist – blocks the human apelin receptor APJ; CHO-K1 APJ beta-arrestin complementation, luminescence; inhibition, % at 20 µM; 0.32% of 330,000 active; AID 2521;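 active = inhibition above about 40% at 20 µM, limit read from the data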;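 note: cells challenged with 10 nM apelin-13 agonist together with compound; plate controls were apelin-13 plus DMSO wells for no effect and DMSO wells lacking apelin-13 for full effect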
APJ ag – agonists of human APJ apelin receptor; P35414; 0.11% of 330,000 active; CHO-K1 APJ PathHunter beta-arrestin, luminescence; 0% DMSO wells, 100% apelin; AID 2520; activation, % at 20 µM;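 active = activation more than six SD over the plate average, tested at 20 µM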;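 note: 0% = DMSO alone and 100% = apelin-13 at 10 nM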
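Assay system: CHO-K1 APJ beta-arrestin complementation cell line / Compound: single test compound dose, 20 µM final, 1% DMSO / Times: overnight seeding, 90 min compound at 25 °C, 1 h detection / Technique: beta-gal luminescence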
A3A deaminase – human APOBEC3A DNA deaminase inhibition | AID 493011 | P31941 | inhibition, % at 20 µM | recombinant A3A, FAM/TAMRA ssDNA deamination fluorescence | 0.41% of 330,000 active;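 active = at least 40% inhibition at 20 µM here, with at most 30% in a related deaminase screen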;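 note: plate controls were A3A with DMSO for no effect and wells lacking A3A enzyme for full effect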
CXCR6 inh – blocks human CXCR6 beta-arrestin recruitment; CHO-K1 PathHunter CXCR6 beta-arrestin, luminescence; 0.36% of 360,000 active; O00574; inhibition, % at 20 µM; in the data active = inhibition above about 34%, passing the limit was not always enough;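 note: antagonist mode with CXCL16 agonist at 10 nM final; 0% = 10 nM CXCL16 with DMSO and 100% = unstimulated wells without agonist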
CXCR6 confirm – CXCR6 antagonism confirmation, single concentration; shares compounds with CXCR6 inh; CHO-K1 CXCR6 PathHunter beta-arrestin, luminescence; inhibition, % at 20 µM; 65% of 700 active;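 active = mean inhibition over four retests above 40%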;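 note: receptor stimulated with 10 nM CXCL16 agonist; beta-galactosidase fragment complementation upon beta-arrestin recruitment to receptor; plate controls were CXCL16 plus DMSO for no effect and DMSO without CXCL16 for full effect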
* hit, by the source's call; . = no result given.

SMILES | APOBEC3G inh | CCR6 antagonist | APJ antagonist | APJ ag | A3A deaminase | CXCR6 inh | CXCR6 confirm
COc1ccc(CNC(=O)C2(C)Cc3c(-c4ccc(N(C)C)cc4)ccnc3O2)cc1OC (stereo unspecified) | . | . | . | . | . | 8 | .
CCOCC(=O)Nc1cc(C(=O)Nc2cc(C)cc(C)c2)ccc1Cl | -2 | . | 8 | -4 | 0 | . | .
O=C(COc1ccc(Cl)cc1)N/N=C/c1cccc2cccnc12 | -11 | . | 8 | 1 | -1 | 44* | 56*
O=[N+]([O-])c1ccc(Sc2nc3ccccc3o2)c([N+](=O)[O-])c1 | -2 | 43 | -78 | 9 | -9 | 43* | 46*
Cc1ccc(NC(=O)c2ccc(Nc3c([N+](=O)[O-])cc([N+](=O)[O-])cc3[N+](=O)[O-])cc2)cc1 | 9 | 71* | 35 | -1 | 3 | 43* | 56*
CCOc1ccc(NC(=O)COc2ccc(C(=O)NCCc3ccccc3)cc2)cc1 | -6 | 21 | 8 | -3 | 0 | 2 | .
CCOC(=O)c1cc([N+](=O)[O-])cc([N+](=O)[O-])c1Sc1ncnc2nc[nH]c12 | . | . | . | . | . | 45* | 33
Cc1ccn2c(Nc3ccc4c(c3)OCO4)c(-c3ccccn3)nc2c1 | -6 | 25 | 18 | -2 | -1 | 20 | .
Cc1[nH]n2c(=O)cc(-c3ccc([N+](=O)[O-])cc3)nc2c1-c1ccccc1 | -1 | . | 17 | -3 | -1 | 59* | 52*
COc1cc(/C=C/C(O)=C/C(=O)/C=C/c2ccc(O)cc2)ccc1O | -9 | 61* | 4 | -9 | -1 | 40* | 45*
O=Nc1ccc(NOC(=O)c2ccccc2Br)cc1 | -2 | 18 | -31 | 1 | 1 | 5 | .
CCN1C(=O)[C@H]2[C@@H](c3ccc(C(F)(F)F)cc3)N[C@]3(CCCN(Cc4ccccc4)C3=O)[C@H]2C1=O | . | . | . | . | . | -6 | .
COc1cccc(NC(=O)CN(C)C(=O)c2ccc3[nH]c4c(c3c2)CC(C)CC4)c1 (stereo unspecified) | 3 | 11 | 7 | 0 | 0 | -1 | .
COc1ccccc1NC(=O)CCCCCN1C(=O)c2cccc([N+](=O)[O-])c2C1=O | -3 | -5 | -4 | -1 | -5 | 2 | .
CCC/C=C/c1ccc(CN2C(C)C(=O)N(Cc3cn(CCOCOC)nn3)CCS2(=O)=O)cc1 (stereo unspecified) | . | . | . | . | . | 42* | 7
COC(=O)CN(c1ccccc1)S(=O)(=O)c1cc(Br)ccc1OC | -9 | 9 | 6 | -1 | -1 | 92* | 22
CNc1cnn(-c2ccc(C)cc2)c(=O)c1Cl | -7 | 1 | -7 | 0 | -5 | 56* | 2
CC1(C)CC[C@]2(C(=O)n3ccnc3)CC[C@]3(C)[C@H](C(=O)C=C4[C@@]5(C)C=C(C#N)C(=O)C(C)(C)[C@@H]5CC[C@]43C)[C@@H]2C1 | . | 57* | . | . | . | 55* | 58*
COc1cc(OC)cc(C(=O)N[C@H](C(=O)NCc2cccs2)C(C)C)c1 | -6 | 1 | 1 | 0 | 0 | 2 | .
Cc1ccc(-c2nc3sc(C(N)=O)c(N)c3c3c2CCCC3)cc1 | -10 | 18 | 2 | -1 | -3 | -4 | .
Cc1ccc(S(=O)(=O)N2CCOCC2)cc1NC(=O)c1ccc(F)cc1F | -6 | 9 | 4 | -2 | -3 | -4 | .
CCC1NC(=O)c2cc3ccccc3cc2-n2c1nc1cc(C)cc(C)c1c2=O (stereo unspecified) | . | . | . | . | . | 60* | 7
CCc1ccc(N2CC(C(=O)OCC(=O)c3c(N)n(CC(C)C)c(=O)n(C)c3=O)CC2=O)cc1 (stereo unspecified) | 2 | 17 | 6 | 9 | 2 | -11 | .
CC(Sc1nc2ccccc2s1)C(=O)c1c(N)n(C)c(=O)n(C)c1=O (stereo unspecified) | -19 | -16 | -7 | -2 | -5 | -2 | .
Cc1ccc(S(=O)(=O)N2C(=O)CCC2C(=O)O/N=C(\N)c2ccccc2)cc1 (stereo unspecified) | -2 | -6 | -37 | 12 | 2 | -3 | .
Cc1cccc(NC(=O)CCC(=O)N/N=C/c2cc([N+](=O)[O-])ccc2O)c1 | -8 | 24 | 24 | -3 | -1 | 24 | .
CCOC(=O)c1ccc(NC(=S)NC(=O)c2cncc(Br)c2)cc1 | -8 | 60* | 38 | -7 | -3 | 42* | 21
Cc1ccc(NC(=O)c2cc(N3C(=O)C=CC3=O)ccc2N2CCOCC2)cc1Cl | . | 97* | . | . | . | 60* | 38
